# High-throughput results from PubChem.
# Rows were chosen to be rich in hits. Some 3.5% of all compounds tested hit in one or more screens of this group.
# RGS4 inh = inhibitors of human RGS4; P49798; HEK293 M3R/RGS4 inducible, Fluo-4 calcium flux; active compounds read high; triggered by carbachol at its EC20; B-score at 10 µM; 310,000 compounds, 0.45% hits; AID 463165;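 active = B-score, a plate-corrected calcium signal, over three deviations above library mean, with baseline fluorescence within five deviations of library mean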;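 note: RGS4 expression induced by doxycycline in cells with stable M3 receptor; B-score is computed from the integrated fluorescence ratio over baseline after carbachol; higher B-score means a larger calcium signal and so more RGS4 inhibition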
# Target sequence (P49798 whole entry, looked up): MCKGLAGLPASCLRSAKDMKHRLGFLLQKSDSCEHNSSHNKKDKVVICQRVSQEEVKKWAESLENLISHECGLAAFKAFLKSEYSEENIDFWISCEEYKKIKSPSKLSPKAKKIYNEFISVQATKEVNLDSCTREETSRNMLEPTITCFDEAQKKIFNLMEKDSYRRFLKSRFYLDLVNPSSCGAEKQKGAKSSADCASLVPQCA
# MrgX1 antagonist = blocks BAM8-22 activation of human MrgX1 receptor; Q96LB2; MRGX1-HEK293 calcium flux, Fluo-4, BAM8-22 antagonism; active compounds read low; B-score at 10 µM; 310,000 compounds, 1.3% hits; AID 588676;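 active = calcium-response B-score plate-corrected more than 3 library SD below zero, starting fluorescence within 5 deviations, no agonist response on first addition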;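 note: peak minus trough fluorescence over baseline after final BAM8-22 challenge near maximal dose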
# Target sequence (Q96LB2 whole entry, looked up): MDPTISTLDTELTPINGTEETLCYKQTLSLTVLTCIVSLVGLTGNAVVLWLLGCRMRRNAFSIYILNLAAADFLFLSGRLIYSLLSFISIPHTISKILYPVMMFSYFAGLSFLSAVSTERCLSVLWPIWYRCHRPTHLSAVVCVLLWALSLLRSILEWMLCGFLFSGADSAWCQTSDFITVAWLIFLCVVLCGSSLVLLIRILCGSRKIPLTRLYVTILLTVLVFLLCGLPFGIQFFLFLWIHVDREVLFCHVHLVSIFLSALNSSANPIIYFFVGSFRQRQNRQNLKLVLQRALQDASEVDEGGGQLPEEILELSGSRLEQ
# MrgX1 agonist = human MrgX1 receptor agonism, primary screen; Q96LB2; MrgX1-HEK293 cells, Fluo-4 calcium fluorescence, agonist mode; active compounds read high; B-score at 10 µM; 310,000 compounds, 0.44% hits; AID 588627;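 active = calcium response B-score plate-corrected fluorescence ratio at least 3 library SD, with starting fluorescence B-score inside 5 SD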
#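 Test system: HEK293 cells stably expressing human MrgX1 receptor; amount: 15,000 cells per well; doses: compound delivered in addition one of three; times: overnight plating before 1 h dye loading; detection: Fluo-4 NW calcium-flux fluorescence, kinetic read; read-out basis: B-scored fluorescence response ratio; controls: positive and negative controls per plate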
# RGS4 act = potentiators or activators of RGS4. HEK293 M3R/inducible RGS4, carbachol calcium flux Fluo4; active compounds read low. 310,000 compounds, 0.92% hits. B-score at 10 µM;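 active = B-score of the integrated calcium signal more than 4 SD below the library mean, with starting fluorescence not abnormally high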;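 note: negative B-score means reduced calcium response which marks RGS4 activation or potentiation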
#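 Material: Inducible-RGS4 HEK293 cells carrying M3 receptor; also added: carbachol at ECmax as muscarinic agonist stimulus; incubation: compound preincubation 20 min at room temperature before agonist; signal: Fluo4-AM (2 µM) calcium-flux fluorescence, kinetic read; measure: integrated calcium ratio converted to B score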
# MrgX1 PAM = allosterically activates human MrgX1 receptor signaling; 310,000 compounds, 0.63% hits; MrgX1-HEK293, Fluo-4 calcium flux, FDSS; active compounds read high; AID 588675; Q96LB2; B-score at 10 µM;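 active = plate-corrected calcium response at least 3 library SD above typical, normal starting fluorescence, not activating the receptor alone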;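 note: compound read alongside a low EC10 to EC30 dose of BAM8-22 agonist; peak minus trough fluorescence over baseline measured at the second addition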
# MrgX1 ant reconf = confirmation of human MrgX1 receptor antagonists; MrgX1-HEK293, BAM8-22 calcium flux, Fluo-4; active compounds read low; AID 602420; remaining BAM8-22 calcium response % of control (active compounds read low), % at 10 µM; 2,300 compounds, 19% hits; shares compounds with MrgX1 antagonist;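 active = remaining agonist calcium response no higher than 100% minus 3 SD of agonist-only control wells, with starting fluorescence near control levels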;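 note: agonist BAM8-22 given at a near maximal EC90 to ECmax level; peak minus minimum fluorescence divided by baseline after agonist addition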
# HEK293 Ca flux = activity in parental HEK293 cells lacking MrgX1; 4,000 compounds, 2% hits; fluorescence ratio F(max-min)/F0 at 10 µM; Fluo-4 calcium fluorescence, FDSS; AID 624111; shares compounds with MrgX1 antagonist;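 active = duplicate-averaged calcium fluorescence ratio at least three times the standard deviation of buffer wells, a nonspecific response in parental cells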
# HEK293 Ca counter = counter-screen for MrgX1 allosteric activators: effect in parental HEK293 cells | shares compounds with MrgX1 antagonist | 4,000 compounds, 0.4% hits | parental HEK293 calcium flux, Fluo-4 fluorescence ratio; active compounds read high | AID 624114 | fluorescence ratio F(max-min)/F0 at 10 µM;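 active = calcium fluorescence ratio, averaged over duplicates, at least 3 SD of the buffer-well ratio, meaning a nonspecific response in receptor-free cells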;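 note: untransfected parental HEK293 lacking MrgX1 used as counterscreen for MrgX1 allosteric activators; fluorescence change taken during the second addition on a kinetic imager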
# HEK293 Ca cntr2 = activity in parental HEK293 cells lacking MrgX1 receptor; shares compounds with MrgX1 antagonist; Fluo-4 calcium fluorescence (FDSS); active compounds read high; fluorescence ratio F(max-min)/F0 at 10 µM; 4,000 compounds, 8.7% hits; AID 624115;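 active = calcium fluorescence ratio at least three times the spread of buffer wells, meaning a non-specific response in parental cells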
# Hits are given with their value; – = inactive; · = not tested or not shown.
SMILES,RGS4 inh,MrgX1 antagonist,MrgX1 agonist,RGS4 act,MrgX1 PAM,MrgX1 ant reconf,HEK293 Ca flux,HEK293 Ca counter,HEK293 Ca cntr2
Cc1cc(C(=O)NNC(=O)/C=C/c2ccccc2Cl)c(C)o1,–,-15,–,–,–,–,–,–,–
Cc1ccc(-c2[nH]c3ccccc3c2SCCN)cc1,–,–,–,–,–,·,·,·,·
C=CCc1cccc(CNc2cnc3ccccc3c2)c1O,–,-6.6,–,–,–,82%,–,–,–
COC(=O)c1ccc2c(=O)sc(N3CCC(C(N)=O)CC3)nc2c1,–,-7.6,–,–,–,–,–,–,–
O=C(NCc1ccccc1)C(=O)NCC1CCCN1S(=O)(=O)c1cccs1 (centres undefined),–,-16,–,–,–,–,–,–,–
CC1(C)Cc2ccccc2-c2nc(NCCCO)[nH]c(=O)c21,–,–,–,–,–,·,·,·,·
CCC(=O)NC(=S)NNC(=O)c1ccc(OC)cc1,–,–,–,–,–,·,·,·,·
CCOC(=O)N1CCN(C(=O)NC2CCCCC2)CC1,–,–,–,–,–,·,·,·,·
CC(C)=CCc1c2c(c3occ(-c4ccc(O)cc4)c(=O)c3c1O)C=CC(C)(C)O2,–,–,–,–,–,·,·,·,·
CCC1Sc2ccccc2N(CC(=O)NC2CC2)C1=O (centres undefined),–,-6.98,–,–,–,–,–,–,–
CCC(C)(C)n1nnnc1C(c1cc2cc3c(cc2[nH]c1=O)OCO3)N1CCCCC1 (centres undefined),–,-5.9,–,–,–,–,–,–,–
N#Cc1c(NC(=O)c2ccc([N+](=O)[O-])o2)sc2c1CCC2,–,–,–,–,–,·,·,·,·
Cc1cc(C(=O)CSc2nnc(Cc3ccccc3)o2)c(C)n1Cc1ccc2c(c1)OCO2,–,-7.54,–,–,–,–,–,–,–
Cc1ccc(C)c(S(=O)(=O)N2CCN(C(=O)c3ccncc3)CC2)c1,–,–,–,–,–,·,·,·,·
CC(C)CC(=O)Nc1c2c(nn1-c1ccc(F)cc1)CSC2,–,-7.7,–,–,–,–,–,–,–
CCCN1C2CCCC1CC(NC(=S)Nc1cc(C)cc(C)c1)C2 (centres undefined),–,-6,–,–,–,–,–,–,–
CCOC(=O)C(NC(=O)c1ccccc1)=C(C)C,–,-8.9,–,–,–,–,–,–,–
COC(=O)C(NC(=O)c1ccccc1)c1ccccc1 (centres undefined),–,-9.39,–,–,–,–,–,–,–
CCOc1ccc(C(=O)CCN2CCCCC2)cc1,–,–,–,–,–,·,·,·,·
COc1cc(NC(=O)c2ccc(S(=O)(=O)N(C)C)cc2)cc(OC)c1OC,–,-5.3,–,–,–,–,–,–,–
CCCOc1cc(C)c(S(=O)(=O)NC2CC(C)(C)NC(C)(C)C2)cc1C,–,–,–,–,–,·,·,·,·
CCc1noc(C)c1C(=O)Nc1cc(S(=O)(=O)N2CCOCC2)ccc1N1CCN(CC)CC1,–,–,–,–,–,·,·,·,·
Cc1cccn2cc(-c3c[nH]c4ccccc34)nc12,–,–,–,–,–,·,·,·,·
O=S(=O)(Nc1cccc(-n2cnnn2)c1)c1ccccc1F,–,–,–,–,–,·,·,·,·
CC(=O)Cc1nsc(NC(=O)c2ccccc2Cl)n1,–,–,–,–,–,·,·,·,·
Cc1ccc(-c2csc(NC(=O)c3cc([N+](=O)[O-])ccc3N3CCOCC3)n2)cc1,–,–,–,–,–,·,·,·,·
Cc1ccc(SC(=O)c2c([N+](=O)[O-])c(C)nn2C)cc1,–,–,–,–,–,·,·,·,·
Brc1ccc2nc(-c3c[nH]c4ccccc34)cn2c1,–,-5.35,–,–,–,–,–,–,–
